Reference: ChEMBL document CHEMBL1154352, “Toll-like receptor 7 selective synthetic oligoribonucleotide agonists: synthesis and structure-activity relationship studies” (J Med Chem, 2009)
The source made the active and inactive calls. The calls are words filed in the database; no cut-off is given here.

Assays:
[1] = system: Splenocyte; assay: Immunomodulatory activity in C57BL/6 mouse splenocytes bearing TLR7 receptor assessed as IL6 release at 100 ug/ml after 24 hrs by ELISA; type: functional, cell-based
Procedure, shortened: (§1)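 C57BL/6 splenocytes in RPMI 1640 with 10% FBS, penicillin/streptomycin, 2 mM L-glutamine, plated at 5 × 10^6 cells/mL; compounds in PBS added, 37 °C for 24 h. Supernatant IL-12 and IL-6 by ELISA; representative of three independent experiments.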

[2] = system: Splenocyte; assay: Immunomodulatory activity in C57BL/6 mouse splenocytes bearing TLR7 receptor assessed as IL12 release at 100 ug/ml after 24 hrs by ELISA; type: functional, cell-based; procedure, shortened: as §1
[3] = target: T1, Toll-like receptor 9 (Mus musculus) (UniProt Q9EQU3); assay: Activation of mouse TLR9 expressed in HEK293 assessed as induction of NF-kappaB activity reporter gene assay; type: cell-based
T1 sequence (whole entry): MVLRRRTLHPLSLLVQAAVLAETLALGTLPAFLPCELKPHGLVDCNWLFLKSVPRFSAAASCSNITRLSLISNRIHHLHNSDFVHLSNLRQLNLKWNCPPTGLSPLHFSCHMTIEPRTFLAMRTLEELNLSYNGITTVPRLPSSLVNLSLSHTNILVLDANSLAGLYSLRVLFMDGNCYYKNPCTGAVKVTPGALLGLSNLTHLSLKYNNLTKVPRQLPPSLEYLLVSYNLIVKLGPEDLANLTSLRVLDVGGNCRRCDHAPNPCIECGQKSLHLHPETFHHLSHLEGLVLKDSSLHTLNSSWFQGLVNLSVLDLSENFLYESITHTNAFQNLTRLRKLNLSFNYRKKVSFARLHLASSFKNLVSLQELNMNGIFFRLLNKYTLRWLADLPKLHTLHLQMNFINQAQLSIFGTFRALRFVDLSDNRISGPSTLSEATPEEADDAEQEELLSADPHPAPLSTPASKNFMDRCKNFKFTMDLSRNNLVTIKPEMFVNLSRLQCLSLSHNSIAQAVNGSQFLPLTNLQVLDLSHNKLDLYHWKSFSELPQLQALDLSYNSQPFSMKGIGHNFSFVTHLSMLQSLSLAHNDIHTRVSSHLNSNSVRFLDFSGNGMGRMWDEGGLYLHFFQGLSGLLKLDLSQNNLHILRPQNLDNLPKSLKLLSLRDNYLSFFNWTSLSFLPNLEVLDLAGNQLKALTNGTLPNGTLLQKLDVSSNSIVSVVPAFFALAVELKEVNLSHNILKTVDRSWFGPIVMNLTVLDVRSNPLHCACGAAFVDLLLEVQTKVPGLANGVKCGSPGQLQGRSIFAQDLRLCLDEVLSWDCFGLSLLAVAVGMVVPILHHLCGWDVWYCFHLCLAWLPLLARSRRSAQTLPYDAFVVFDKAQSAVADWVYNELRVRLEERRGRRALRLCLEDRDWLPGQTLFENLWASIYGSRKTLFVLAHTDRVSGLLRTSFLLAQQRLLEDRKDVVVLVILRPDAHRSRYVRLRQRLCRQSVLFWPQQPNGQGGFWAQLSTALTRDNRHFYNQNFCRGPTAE

[4] = system: PBMC; assay: Immunomodulatory activity in human PBMC assessed as induction of IL12 at 100 ug/ml after 24 hrs; type: functional, cell-based
Procedure, shortened: (§2)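 Human PBMCs plated at 5 × 10^6 cells/mL; compounds dissolved in PBS added at various concentrations, 37 °C for 24 h. Supernatant cytokines/chemokines quantified with human Luminex multiplex kit.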

[5] = Metabolic stability in human serum assessed as full length product remaining after 10 mins by HPLC; type: ADME, cell-free; details: read-out: Stability
Procedure, shortened: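 About 0.5 A260 units compound in 1% human serum in PBS, 37 °C; aliquot taken at 10 min, analysed by anion-exchange HPLC for percent intact full-length product.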

[6] = system: PBMC; assay: Immunomodulatory activity in human PBMC assessed as induction of TNFalpha at 100 ug/ml after 24 hrs; type: functional, cell-based; procedure, shortened: as §2
[7] = target: Toll-like receptor 3 (Homo sapiens) (UniProt O15455); assay: Activation of human TLR3 expressed in HEK293 assessed as induction of NF-kappaB activity reporter gene assay; type: cell-based
Chain of Toll-like receptor 3 (Homo sapiens) (O15455 whole entry): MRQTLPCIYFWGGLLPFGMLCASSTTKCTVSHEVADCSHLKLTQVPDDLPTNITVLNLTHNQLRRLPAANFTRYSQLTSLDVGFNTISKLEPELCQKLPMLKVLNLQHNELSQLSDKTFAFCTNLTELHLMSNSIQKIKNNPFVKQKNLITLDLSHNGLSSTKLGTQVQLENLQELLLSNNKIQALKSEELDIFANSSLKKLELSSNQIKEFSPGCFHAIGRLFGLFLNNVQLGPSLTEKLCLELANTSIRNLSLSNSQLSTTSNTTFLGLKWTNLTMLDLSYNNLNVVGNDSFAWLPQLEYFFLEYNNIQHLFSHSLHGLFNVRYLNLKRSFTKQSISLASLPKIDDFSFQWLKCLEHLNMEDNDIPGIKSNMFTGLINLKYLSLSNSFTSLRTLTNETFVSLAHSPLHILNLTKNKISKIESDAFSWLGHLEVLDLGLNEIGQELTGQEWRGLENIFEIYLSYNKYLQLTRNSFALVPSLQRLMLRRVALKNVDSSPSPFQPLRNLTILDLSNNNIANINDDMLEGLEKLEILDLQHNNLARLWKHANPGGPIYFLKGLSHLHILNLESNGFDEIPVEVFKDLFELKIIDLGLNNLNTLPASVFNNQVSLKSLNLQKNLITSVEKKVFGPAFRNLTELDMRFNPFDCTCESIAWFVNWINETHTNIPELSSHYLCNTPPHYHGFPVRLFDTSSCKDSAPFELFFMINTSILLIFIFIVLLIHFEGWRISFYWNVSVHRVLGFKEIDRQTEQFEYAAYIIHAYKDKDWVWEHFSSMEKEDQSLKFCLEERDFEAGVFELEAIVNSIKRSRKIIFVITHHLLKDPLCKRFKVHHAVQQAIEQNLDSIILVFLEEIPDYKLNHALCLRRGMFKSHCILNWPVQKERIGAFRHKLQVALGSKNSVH

[8] = system: PBMC; assay: Immunomodulatory activity in human PBMC assessed as induction of IFN-alpha at 100 ug/ml after 24 hrs
[9] = target: T2, Toll-like receptor 8 (Homo sapiens) (UniProt Q9NR97); assay: Activation of human TLR8 expressed in HEK293XL assessed as fold induction of NF-kappaB activity at 50 ug/ml after 18 hrs by reporter gene assay relative to control
T2 sequence (whole entry): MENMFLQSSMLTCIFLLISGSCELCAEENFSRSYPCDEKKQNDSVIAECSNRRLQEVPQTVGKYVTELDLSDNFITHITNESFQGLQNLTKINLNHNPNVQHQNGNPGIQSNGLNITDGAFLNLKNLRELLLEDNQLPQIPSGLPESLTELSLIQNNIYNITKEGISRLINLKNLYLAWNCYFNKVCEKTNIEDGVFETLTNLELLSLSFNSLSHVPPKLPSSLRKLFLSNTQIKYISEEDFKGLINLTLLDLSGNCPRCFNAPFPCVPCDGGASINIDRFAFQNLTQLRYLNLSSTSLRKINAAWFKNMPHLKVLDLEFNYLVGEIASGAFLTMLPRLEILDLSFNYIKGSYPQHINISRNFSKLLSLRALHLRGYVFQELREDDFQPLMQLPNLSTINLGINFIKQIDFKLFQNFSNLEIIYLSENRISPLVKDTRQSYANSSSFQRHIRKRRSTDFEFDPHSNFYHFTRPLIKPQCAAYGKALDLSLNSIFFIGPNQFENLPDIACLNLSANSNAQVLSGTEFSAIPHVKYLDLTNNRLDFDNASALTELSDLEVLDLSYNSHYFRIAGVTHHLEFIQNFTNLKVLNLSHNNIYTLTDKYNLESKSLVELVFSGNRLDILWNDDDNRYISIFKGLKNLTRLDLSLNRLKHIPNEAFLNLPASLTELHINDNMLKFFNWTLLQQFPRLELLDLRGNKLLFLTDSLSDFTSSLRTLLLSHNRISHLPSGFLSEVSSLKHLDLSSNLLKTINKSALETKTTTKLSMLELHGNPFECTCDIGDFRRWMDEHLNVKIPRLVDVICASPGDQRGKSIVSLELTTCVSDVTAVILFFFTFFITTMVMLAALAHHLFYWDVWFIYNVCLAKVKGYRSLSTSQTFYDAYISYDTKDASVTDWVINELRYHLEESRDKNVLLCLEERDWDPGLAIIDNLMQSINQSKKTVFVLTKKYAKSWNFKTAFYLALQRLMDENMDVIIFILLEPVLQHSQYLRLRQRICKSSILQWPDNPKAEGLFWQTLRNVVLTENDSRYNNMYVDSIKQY
Procedure, shortened: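 HEK293 cells stably expressing human TLR7 or TLR8, transiently transfected with SEAP reporter plasmid; medium replaced, SIMRA compounds added, 18 h incubation. Supernatant SEAP measured by QuantiBlue; expressed as fold increase in NF-κB activity over PBS control. Tabulated data at 50 μg/mL, representative of three independent experiments.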

Activity [1]	Activity [2]	Activity [3]	remaining at 10 min [5] [%]	Activity [7]	fold change (FC) [9]	SMILES	Activity [4] [pg/mL]	Activity [6] [pg/mL]	IFN-alpha [8] [pg/mL]
Active	Active	inactive	79	inactive	2	Nc1ccn([C@@H]2O[C@H](COP(=O)(S)O[C@H]3[C@@H](O)[C@H](n4cnc5c(N)ncnc54)O[C@@H]3CO)[C@@H](OP(=O)(S)OC[C@H]3O[C@@H](n4ccc(=O)[nH]c4=O)[C@H](O)[C@@H]3OP(=O)(S)OC[C@H]3O[C@@H](n4ccc(=O)[nH]c4=O)[C@H](O)[C@@H]3OP(=O)(S)OC[C@H]3O[C@@H](n4ccc5c(=O)[nH]c(N)nc54)[C@H](O)[C@@H]3OP(=O)(S)OC[C@H]3O[C@@H](n4cnc5c(N)ncnc54)[C@H](O)[C@@H]3OP(=O)(S)OC[C@H]3O[C@@H](n4cnc5c(N)ncnc54)[C@H](O)[C@@H]3OP(=O)(S)OC[C@H]3O[C@@H](n4ccc5c(=O)[nH]c(N)nc54)[C@H](O)[C@@H]3OP(=O)(S)OC[C@H]3O[C@@H](n4ccc(N)nc4=O)[C@H](O)[C@@H]3OP(=O)(S)OC[C@H]3O[C@@H](n4ccc(=O)[nH]c4=O)[C@H](O)[C@@H]3OP(=O)(S)OC[C@H]3O[C@@H](n4ccc(=O)[nH]c4=O)[C@H](O)[C@@H]3OP(=O)(S)OCC(O)COP(=O)(S)O[C@H]3[C@@H](O)[C@H](n4ccc(=O)[nH]c4=O)O[C@@H]3COP(=O)(S)O[C@H]3[C@@H](O)[C@H](n4ccc(=O)[nH]c4=O)O[C@@H]3COP(=O)(S)O[C@H]3[C@@H](O)[C@H](n4ccc(N)nc4=O)O[C@@H]3COP(=O)(S)O[C@H]3[C@@H](O)[C@H](n4ccc5c(=O)[nH]c(N)nc54)O[C@@H]3COP(=O)(S)O[C@H]3[C@@H](O)[C@H](n4cnc5c(N)ncnc54)O[C@@H]3COP(=O)(S)O[C@H]3[C@@H](O)[C@H](n4cnc5c(N)ncnc54)O[C@@H]3COP(=O)(S)O[C@H]3[C@@H](O)[C@H](n4ccc5c(=O)[nH]c(N)nc54)O[C@@H]3COP(=O)(S)O[C@H]3[C@@H](O)[C@H](n4ccc(=O)[nH]c4=O)O[C@@H]3COP(=O)(S)O[C@H]3[C@@H](O)[C@H](n4ccc(=O)[nH]c4=O)O[C@@H]3COP(=O)(S)O[C@H]3[C@@H](O)[C@H](n4ccc(N)nc4=O)O[C@@H]3COP(=O)(S)O[C@H]3[C@@H](O)[C@H](n4cnc5c(N)ncnc54)O[C@@H]3CO)[C@H]2O)c(=O)n1 (stereo partly drawn)	442	170	218
Active	Active	inactive	79	inactive	0.5	Nc1ccn([C@@H]2O[C@H](COP(=O)(S)O[C@H]3[C@@H](O)[C@H](n4cnc5c(N)ncnc54)O[C@@H]3COP(=O)(S)O[C@H]3[C@@H](O)[C@H](n4ccc5c(=O)[nH]c(N)nc54)O[C@@H]3COP(=O)(S)O[C@H]3[C@@H](O)[C@H](n4ccc(N)nc4=O)O[C@@H]3COP(=O)(S)O[C@H]3[C@@H](O)[C@H](n4ccc5c(=O)[nH]c(N)nc54)O[C@@H]3COP(=O)(S)O[C@H]3[C@@H](O)[C@H](n4ccc(=O)[nH]c4=O)O[C@@H]3COP(=O)(S)O[C@H]3[C@@H](O)[C@H](n4ccc5c(=O)[nH]c(N)nc54)O[C@@H]3COP(=O)(S)O[C@H]3[C@@H](O)[C@H](n4cnc5c(N)ncnc54)O[C@@H]3COP(=O)(S)O[C@H]3[C@@H](O)[C@H](n4cnc5c(N)ncnc54)O[C@@H]3CO)[C@@H](OP(=O)(S)OC[C@H]3O[C@@H](n4ccc(=O)[nH]c4=O)[C@H](O)[C@@H]3OP(=O)(S)OC[C@H]3O[C@@H](n4ccc(=O)[nH]c4=O)[C@H](O)[C@@H]3OP(=O)(S)OCC(O)COP(=O)(S)O[C@H]3[C@@H](O)[C@H](n4ccc(=O)[nH]c4=O)O[C@@H]3COP(=O)(S)O[C@H]3[C@@H](O)[C@H](n4ccc(=O)[nH]c4=O)O[C@@H]3COP(=O)(S)O[C@H]3[C@@H](O)[C@H](n4ccc(N)nc4=O)O[C@@H]3COP(=O)(S)O[C@H]3[C@@H](O)[C@H](n4cnc5c(N)ncnc54)O[C@@H]3COP(=O)(S)O[C@H]3[C@@H](O)[C@H](n4ccc5c(=O)[nH]c(N)nc54)O[C@@H]3COP(=O)(S)O[C@H]3[C@@H](O)[C@H](n4ccc(N)nc4=O)O[C@@H]3COP(=O)(S)O[C@H]3[C@@H](O)[C@H](n4ccc5c(=O)[nH]c(N)nc54)O[C@@H]3COP(=O)(S)O[C@H]3[C@@H](O)[C@H](n4ccc(=O)[nH]c4=O)O[C@@H]3COP(=O)(S)O[C@H]3[C@@H](O)[C@H](n4ccc5c(=O)[nH]c(N)nc54)O[C@@H]3COP(=O)(S)O[C@H]3[C@@H](O)[C@H](n4cnc5c(N)ncnc54)O[C@@H]3COP(=O)(S)O[C@H]3[C@@H](O)[C@H](n4cnc5c(N)ncnc54)O[C@@H]3CO)[C@H]2O)c(=O)n1 (stereo partly drawn)	171	1.7	123
